According to ChEMBL document CHEMBL5625181, “Exploring the 1,3-benzoxazine chemotype for cannabinoid receptor 2 as a promising anti-cancer therapeutic” (Eur J Med Chem, 2023):
Activity calls are given as the source filed them. The rule behind the calls is not given here.

Experiments:
[1] = target: T1, Cannabinoid receptor 2 (Homo sapiens, UniProt P34972); test: Displacement of [3H]CP55,940 from human CB2 receptor expressed in CHO cells membrane assessed as residual activity at 0.1 uM by scintillation counting analysis relative to control; assay type: cell membranes
In short: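 Membranes (2.5 µg) from CHO cells stably expressing human CB2, in 50 mM Tris-HCl, 5 mM MgCl2, 1 mM CaCl2, 2 mg/mL BSA, pH 7.4. Incubated 30 min at 37 °C with 0.8 nM [3H]CP55,940 and 0.1 µM compound (final). Nonspecific binding with 1 µM unlabelled CP55,940. Filtered on PEI-soaked GF/B filters, scintillation counted. Quintuplicate, ≥3 experiments.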

[2] = target: T1, Cannabinoid receptor 2; test: Agonist activity at human recombinant Cannabinoid receptor 2 by GTPgammaS binding assay; assay type: functional; settings: for EC50: read-out: pEC50 (converted)
In short: (§1)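 [35S]GTPγS filtration assay. Membranes (5 µg CB2 or 10 µg/well CB1), permeabilized with equal mass of saponin, preincubated 20 min at room temperature with compound (0-100 μM) in 20 mM HEPES, 100 mM NaCl, 10 mM MgCl2, 10 µM GDP, pH 7.4. Then 0.3 nM [35S]GTPγS for 30 min at 37 °C. Quintuplicate, ≥3 experiments. pEC50 from non-linear fit.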

[3] = target: Cannabinoid receptor 1 (Homo sapiens, UniProt P21554); test: Agonist activity at human recombinant Cannabinoid receptor 1 by GTPgammaS binding assay; assay type: functional; settings: read-out: pEC50 (converted); in short: as §1
[4] = tested on: BT-549; test: Antiproliferative activity against human BT-549 cells assessed as decrease in cell proliferation at 0.1 uM by MTT assay; assay type: functional, cell-based
In short: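 BT549 in RPMI-1640 with 10% FBS and insulin, seeded at 1.5 x 10^4/well overnight. Sub-confluent cells treated at 37 °C. MTT added at 1 mg/mL final for 3 h at 37 °C in the dark, formazan dissolved in DMSO, absorbance read at 590 nm. Expressed as % of vehicle.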

[5] = tested on: BT-549; test: Inhibition of colony formation in human BT-549 cells assessed as decrease in number of colonies at 0.1 uM incubated for 14 days by inverted phase contrast microscope relative to control; assay type: functional, cell-based; settings: time 14.0 day
In short: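 BT549 seeded at 1 x 10^3 cells/well and grown at 37 °C for at least 14 days with vehicle or compound. Colonies fixed and stained with 6% glutaraldehyde/0.5% crystal violet for 30 min, then counted by inverted phase-contrast microscopy (10x). Expressed as % of vehicle. Three independent experiments, each at least in triplicate.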

[6] = tested on: BT-549; test: Antiproliferative activity against human BT-549 cells transfected with CNR2 siRNA assessed as inhibition of cell proliferation at 0.1 uM incubated after 24 hrs by MTT assay; assay type: functional, cell-based
In short: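 BT549 transfected with 50 nM CNR2 siRNA or scramble oligo (Lipofectamine RNAiMAX). After 24 h, treated for a further 24 h. Viability by MTT: 1 mg/mL final for 3 h at 37 °C, formazan dissolved in DMSO, absorbance read at 590 nm.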

[7] = target: T1, Cannabinoid receptor 2; test: Agonist activity at human recombinant Cannabinoid receptor 2 assessed as stimulation of GTPgammaS binding at 1 uM by GTPgammaS binding assay relative to control; assay type: functional
In short: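 CB2 membranes (ChemiSCREEN) at 5 µg, permeabilised with an equal mass of saponin. Pre-incubated with ligand for 20 min at RT in 20 mM HEPES, 100 mM NaCl, 10 mM MgCl2, pH 7.4, with 10 µM GDP. Then 0.3 nM [35S]GTPγS for 30 min at 37 °C. Stopped with ice-cold phosphate buffer, filtered on PEI-soaked GF/B, scintillation counted. Quintuplicates, ≥3 experiments.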

T1 sequence (P34972 whole entry): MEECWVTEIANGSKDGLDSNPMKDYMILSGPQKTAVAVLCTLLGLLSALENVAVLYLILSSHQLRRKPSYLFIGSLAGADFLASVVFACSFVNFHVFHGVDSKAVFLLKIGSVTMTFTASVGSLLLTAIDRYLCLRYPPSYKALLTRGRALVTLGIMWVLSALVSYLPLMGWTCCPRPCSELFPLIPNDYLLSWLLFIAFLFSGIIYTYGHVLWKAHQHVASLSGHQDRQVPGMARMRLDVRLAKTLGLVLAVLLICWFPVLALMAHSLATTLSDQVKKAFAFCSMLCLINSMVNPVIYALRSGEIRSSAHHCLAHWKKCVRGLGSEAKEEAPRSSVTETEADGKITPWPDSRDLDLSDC
Cannabinoid receptor 1, sequence (P21554 whole entry): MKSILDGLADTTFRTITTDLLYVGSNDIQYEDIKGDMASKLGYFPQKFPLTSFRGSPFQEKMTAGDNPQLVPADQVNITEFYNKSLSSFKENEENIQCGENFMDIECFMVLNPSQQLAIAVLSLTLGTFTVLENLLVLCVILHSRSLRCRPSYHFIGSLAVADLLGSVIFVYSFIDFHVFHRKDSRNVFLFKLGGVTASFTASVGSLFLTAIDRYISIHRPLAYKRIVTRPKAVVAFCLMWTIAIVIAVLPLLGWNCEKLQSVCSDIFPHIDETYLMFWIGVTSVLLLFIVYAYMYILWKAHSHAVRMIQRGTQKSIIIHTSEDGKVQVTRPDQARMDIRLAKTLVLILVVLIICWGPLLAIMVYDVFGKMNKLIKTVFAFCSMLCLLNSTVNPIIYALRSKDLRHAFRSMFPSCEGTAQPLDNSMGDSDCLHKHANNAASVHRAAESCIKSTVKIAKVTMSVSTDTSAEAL

SMILES | Activity [1] | EC50 [2] | EC50 [3] | other results
COc1cccc(S(=O)(=O)Oc2ccc3c(c2)OC2(CCCCC2)N(Cc2ccc(C(C)C)cc2)C3=O)c1 | < 80% | – | – | –
CC1(C)NC(=O)c2ccc(OS(=O)(=O)c3cccc4ccccc34)cc2O1 | < 80% | – | – | –
N#Cc1ccc(S(=O)(=O)Oc2ccc3c(c2)OC2(CCCCC2)N(Cc2ccccc2)C3=O)cc1 | < 80% | 288 nM | > 10000 nM | –
N#Cc1ccc(CN2C(=O)c3ccc(OCc4ccc(OC(F)(F)F)cc4)cc3OC23CCCCC3)cc1 | < 80% | – | – | pEC50 [2]: inactive
COc1cccc(COc2ccc3c(c2)OC(C)(C)N(Cc2ccc(F)cc2)C3=O)c1 | < 80% | – | – | pEC50 [2]: inactive
CCCn1c(C)c(C(=O)c2cccc3ccccc23)c2ccccc21 | – | – | – | Activity [4]: Active; inhibition [5]: Active; Activity [6]: inactive; Activity [7]: 233%
CN1C(=O)c2ccc(OS(=O)(=O)c3cccc4ccccc34)cc2OC1(C)C | < 80% | 2950 nM | 7240 nM | –
COc1ccc(S(=O)(=O)Oc2ccc3c(c2)OC2(CCCCC2)N(Cc2ccccc2)C3=O)cc1 | < 80% | 1480 nM | > 10000 nM | –
COc1cccc(S(=O)(=O)Oc2ccc3c(c2)OC2(CCCCC2)N(CCCCC#N)C3=O)c1 | < 80% | 776 nM | > 10000 nM | –
O=C1c2ccc(OS(=O)(=O)Cc3ccccc3)cc2OC2(CCCCC2)N1Cc1ccccc1 | < 80% | 759 nM | > 10000 nM | –
O=C1c2ccc(OS(=O)(=O)c3ccc(-c4ccc(Cl)cc4)cc3)cc2OC2(CCCCC2)N1Cc1ccccc1 | < 80% | – | – | –
O=C1NC2(CCCCC2)Oc2cc(OS(=O)(=O)c3ccccc3[N+](=O)[O-])ccc21 | < 80% | 2140 nM | > 10000 nM | –
CC(C)(C)C(=O)COc1ccc2c(c1)OC(C)(C)N(Cc1ccccc1)C2=O | < 80% | – | – | pEC50 [2]: inactive
